Experimental data reported in ChEMBL document CHEMBL4028913, “Discovery of Novel Potent VEGFR-2 Inhibitors Exerting Significant Antiproliferative Activity against Cancer Cell Lines” (J Med Chem, 2018).
Activity calls are given as the source filed them. The rule behind the calls is not given here.

Experiments:
[1] = test system: MDA-MB-435; assay: Growth inhibition of human MDA-MB-435 cells at 10 uM after 72 hrs by CellTiter-Glo assay relative to control; type: functional; conditions: MDA-MB-435, 72 h, read-out: GI
Procedure, shortened: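 Cells in exponential phase seeded at 2000–4000 cells/well, then exposed 72 h at 37 °C, 5% CO2 with 0.1% final DMSO. Single-point screen at 10 μM final. […] Read-out was CellTiter-Glo luminescence.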

[2] = test system: CCRF-CEM; assay: Cytotoxicity against human CCRF-CEM cells after 48 hrs by SRB assay; type: functional
Procedure, shortened: (§1)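 NCI-60 panel; cells grown in RPMI 1640 with 5% FBS and 2 mM L-glutamine, plated at 5000–40 000 cells/well by doubling time, preincubated 24 h (37 °C, 5% CO2). Drug added at five concentrations, 1-log steps from 10−4 to 10−8 M, for 48 h. Fixed with TCA, stained with 0.4% SRB, absorbance read at 515 nm. Percent growth computed against time-zero and untreated controls; GI50, TGI and LC50 derived.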

[3] = test system: K562; assay: Cytotoxicity against human K562 cells after 48 hrs by SRB assay; type: functional; conditions: K562, 48 h; procedure, shortened: as §1
[4] = test system: NCI-H23; assay: Cytotoxicity against human NCI-H23 cells after 48 hrs by SRB assay; type: functional; conditions: NCI-H23, 48 h; procedure, shortened: as §1
[5] = test system: HT-29; assay: Cytotoxicity against human HT-29 cells after 48 hrs by SRB assay; type: functional; conditions: HT-29, 48 h; procedure, shortened: as §1
[6] = test system: SF-295; assay: Cytotoxicity against human SF295 cells after 48 hrs by SRB assay; type: functional; conditions: SF-295, 48 h; procedure, shortened: as §1
[7] = test system: Malme-3M; assay: Cytotoxicity against human MALME-3M cells after 48 hrs by SRB assay; type: functional; procedure, shortened: as §1
[8] = test system: UACC-62; assay: Cytotoxicity against human UACC62 cells after 48 hrs by SRB assay; type: functional; conditions: UACC-62, 48 h
Procedure, shortened: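 NCI-60 panel, five doses at 1-log steps from 10−4 to 10−8 M. Cells grown in RPMI 1640 with 5% FBS and 2 mM L-glutamine, seeded at 5000–40 000 cells/well and preincubated 24 h. Tz plates were TCA-fixed at drug addition. Drug exposure 48 h at 37 °C, then TCA fixation, 0.4% SRB stain and absorbance at 515 nm. GI50 taken from percent growth relative to Tz and control.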

[9] = test system: IGROV-1; assay: Cytotoxicity against human IGROV1 cells after 48 hrs by SRB assay; type: functional; conditions: IGROV-1, 48 h; procedure, shortened: as §1
[10] = test system: OVCAR-8; assay: Cytotoxicity against human OVCAR8 cells after 48 hrs by SRB assay; type: functional; conditions: OVCAR-8, 48 h; procedure, shortened: as §1
[11] = test system: ACHN; assay: Cytotoxicity against human ACHN cells after 48 hrs by SRB assay; type: functional; procedure, shortened: as §1
[12] = Potency index, ratio of sorafenib GI50 to test compound GI50 for human prostate cancer cells; type: functional, Prostate cancer cell
Procedure, shortened: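 GI50 is the concentration giving 50% reduction in net protein increase relative to control. Potency index is the reference-drug GI50 divided by the test-compound GI50.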

[13] = Potency index, ratio of test compound LC50 to sunitinib LC50 for human prostate cancer cells; type: functional, Prostate cancer cell
[14] = biological target: Fibroblast growth factor receptor 3 (Homo sapiens) (UniProt P22607); assay: Inhibition of human FGFR3 at 0.5 uM relative to control
Sequence of Fibroblast growth factor receptor 3 (Homo sapiens) (P22607 23-806 limits assumed): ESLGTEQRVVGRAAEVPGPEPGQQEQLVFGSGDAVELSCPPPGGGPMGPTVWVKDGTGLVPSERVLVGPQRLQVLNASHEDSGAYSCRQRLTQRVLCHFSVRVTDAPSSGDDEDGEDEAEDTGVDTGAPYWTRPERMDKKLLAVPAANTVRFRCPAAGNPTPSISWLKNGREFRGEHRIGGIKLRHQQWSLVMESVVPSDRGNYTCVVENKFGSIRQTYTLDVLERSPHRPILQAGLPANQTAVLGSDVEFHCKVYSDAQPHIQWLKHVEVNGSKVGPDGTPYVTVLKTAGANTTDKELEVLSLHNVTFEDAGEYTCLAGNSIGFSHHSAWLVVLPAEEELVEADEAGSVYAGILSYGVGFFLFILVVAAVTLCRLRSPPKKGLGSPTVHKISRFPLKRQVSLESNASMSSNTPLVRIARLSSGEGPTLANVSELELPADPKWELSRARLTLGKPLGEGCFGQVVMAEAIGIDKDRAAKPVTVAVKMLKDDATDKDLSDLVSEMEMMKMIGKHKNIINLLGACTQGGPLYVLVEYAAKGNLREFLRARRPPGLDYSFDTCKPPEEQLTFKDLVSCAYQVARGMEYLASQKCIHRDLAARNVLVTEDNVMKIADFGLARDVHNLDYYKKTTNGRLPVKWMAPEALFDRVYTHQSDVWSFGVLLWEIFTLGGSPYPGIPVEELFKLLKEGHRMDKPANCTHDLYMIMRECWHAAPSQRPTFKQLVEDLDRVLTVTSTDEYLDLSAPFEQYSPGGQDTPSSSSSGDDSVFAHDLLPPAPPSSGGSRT

[15] = biological target: Ephrin type-A receptor 5 (Homo sapiens) (UniProt P54756); assay: Inhibition of human EPHA5 at 0.5 uM relative to control
Sequence of Ephrin type-A receptor 5 (Homo sapiens) (P54756 whole entry): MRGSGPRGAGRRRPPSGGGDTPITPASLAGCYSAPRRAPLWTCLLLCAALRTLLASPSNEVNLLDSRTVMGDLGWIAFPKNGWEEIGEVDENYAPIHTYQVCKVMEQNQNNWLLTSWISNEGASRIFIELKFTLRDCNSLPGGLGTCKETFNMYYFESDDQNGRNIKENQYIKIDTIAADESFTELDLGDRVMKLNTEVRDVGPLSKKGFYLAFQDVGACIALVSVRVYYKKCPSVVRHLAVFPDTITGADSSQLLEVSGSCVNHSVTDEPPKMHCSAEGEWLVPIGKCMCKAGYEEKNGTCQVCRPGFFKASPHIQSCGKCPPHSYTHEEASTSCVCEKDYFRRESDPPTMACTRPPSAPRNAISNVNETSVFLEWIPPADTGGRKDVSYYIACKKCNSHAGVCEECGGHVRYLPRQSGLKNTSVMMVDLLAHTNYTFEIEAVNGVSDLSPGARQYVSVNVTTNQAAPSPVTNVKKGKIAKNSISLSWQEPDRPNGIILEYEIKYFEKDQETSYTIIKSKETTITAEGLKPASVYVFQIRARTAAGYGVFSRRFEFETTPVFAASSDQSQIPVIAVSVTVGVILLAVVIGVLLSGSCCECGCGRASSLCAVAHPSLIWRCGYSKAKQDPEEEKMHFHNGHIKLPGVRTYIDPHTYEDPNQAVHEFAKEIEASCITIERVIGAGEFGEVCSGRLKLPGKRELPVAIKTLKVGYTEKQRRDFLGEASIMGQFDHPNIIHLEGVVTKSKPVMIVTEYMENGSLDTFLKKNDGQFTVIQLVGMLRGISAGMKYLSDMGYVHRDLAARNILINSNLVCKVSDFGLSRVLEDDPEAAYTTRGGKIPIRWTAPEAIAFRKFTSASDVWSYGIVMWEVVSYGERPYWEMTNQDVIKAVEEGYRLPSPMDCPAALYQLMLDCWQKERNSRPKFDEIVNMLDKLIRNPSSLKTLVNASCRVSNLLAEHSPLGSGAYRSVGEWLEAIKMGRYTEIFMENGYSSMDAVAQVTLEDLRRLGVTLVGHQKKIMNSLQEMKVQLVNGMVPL

[16] = biological target: Ephrin type-A receptor 8 (Homo sapiens) (UniProt P29322); assay: Inhibition of human EPHA8 at 0.5 uM relative to control
Sequence of Ephrin type-A receptor 8 (Homo sapiens) (P29322 whole entry): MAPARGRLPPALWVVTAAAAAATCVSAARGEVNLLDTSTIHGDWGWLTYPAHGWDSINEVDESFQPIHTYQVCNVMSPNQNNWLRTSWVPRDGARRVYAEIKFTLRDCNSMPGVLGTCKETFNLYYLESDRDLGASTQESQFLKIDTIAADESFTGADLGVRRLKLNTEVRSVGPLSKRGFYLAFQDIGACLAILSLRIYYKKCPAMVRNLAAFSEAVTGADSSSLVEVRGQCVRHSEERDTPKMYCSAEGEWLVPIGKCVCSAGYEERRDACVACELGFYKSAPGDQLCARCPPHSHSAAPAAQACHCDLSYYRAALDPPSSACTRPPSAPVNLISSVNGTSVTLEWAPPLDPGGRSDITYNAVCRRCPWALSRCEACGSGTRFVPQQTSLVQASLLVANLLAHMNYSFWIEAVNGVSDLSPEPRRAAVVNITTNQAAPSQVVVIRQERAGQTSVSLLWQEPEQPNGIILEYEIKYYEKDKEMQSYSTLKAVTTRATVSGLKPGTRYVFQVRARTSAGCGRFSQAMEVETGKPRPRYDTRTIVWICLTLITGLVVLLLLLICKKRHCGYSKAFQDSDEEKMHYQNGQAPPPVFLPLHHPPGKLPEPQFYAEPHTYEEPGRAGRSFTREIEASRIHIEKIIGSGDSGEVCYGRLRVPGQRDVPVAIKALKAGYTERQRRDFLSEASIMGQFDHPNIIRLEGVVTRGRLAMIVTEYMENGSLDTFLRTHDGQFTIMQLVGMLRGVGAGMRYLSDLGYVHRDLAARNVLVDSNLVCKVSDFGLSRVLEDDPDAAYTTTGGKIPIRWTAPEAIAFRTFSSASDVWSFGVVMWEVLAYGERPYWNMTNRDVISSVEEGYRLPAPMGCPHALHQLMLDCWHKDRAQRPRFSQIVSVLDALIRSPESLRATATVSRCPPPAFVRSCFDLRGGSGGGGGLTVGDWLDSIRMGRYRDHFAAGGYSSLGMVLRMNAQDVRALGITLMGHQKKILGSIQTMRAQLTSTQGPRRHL

[17] = organism: Homo sapiens; assay: Inhibition of human PDGFR at 0.5 uM relative to control
[18] = biological target: Vascular endothelial growth factor receptor 2 (Homo sapiens, UniProt P35968); conditions: at 0.5 µM
Sequence of Vascular endothelial growth factor receptor 2 (P35968 whole entry): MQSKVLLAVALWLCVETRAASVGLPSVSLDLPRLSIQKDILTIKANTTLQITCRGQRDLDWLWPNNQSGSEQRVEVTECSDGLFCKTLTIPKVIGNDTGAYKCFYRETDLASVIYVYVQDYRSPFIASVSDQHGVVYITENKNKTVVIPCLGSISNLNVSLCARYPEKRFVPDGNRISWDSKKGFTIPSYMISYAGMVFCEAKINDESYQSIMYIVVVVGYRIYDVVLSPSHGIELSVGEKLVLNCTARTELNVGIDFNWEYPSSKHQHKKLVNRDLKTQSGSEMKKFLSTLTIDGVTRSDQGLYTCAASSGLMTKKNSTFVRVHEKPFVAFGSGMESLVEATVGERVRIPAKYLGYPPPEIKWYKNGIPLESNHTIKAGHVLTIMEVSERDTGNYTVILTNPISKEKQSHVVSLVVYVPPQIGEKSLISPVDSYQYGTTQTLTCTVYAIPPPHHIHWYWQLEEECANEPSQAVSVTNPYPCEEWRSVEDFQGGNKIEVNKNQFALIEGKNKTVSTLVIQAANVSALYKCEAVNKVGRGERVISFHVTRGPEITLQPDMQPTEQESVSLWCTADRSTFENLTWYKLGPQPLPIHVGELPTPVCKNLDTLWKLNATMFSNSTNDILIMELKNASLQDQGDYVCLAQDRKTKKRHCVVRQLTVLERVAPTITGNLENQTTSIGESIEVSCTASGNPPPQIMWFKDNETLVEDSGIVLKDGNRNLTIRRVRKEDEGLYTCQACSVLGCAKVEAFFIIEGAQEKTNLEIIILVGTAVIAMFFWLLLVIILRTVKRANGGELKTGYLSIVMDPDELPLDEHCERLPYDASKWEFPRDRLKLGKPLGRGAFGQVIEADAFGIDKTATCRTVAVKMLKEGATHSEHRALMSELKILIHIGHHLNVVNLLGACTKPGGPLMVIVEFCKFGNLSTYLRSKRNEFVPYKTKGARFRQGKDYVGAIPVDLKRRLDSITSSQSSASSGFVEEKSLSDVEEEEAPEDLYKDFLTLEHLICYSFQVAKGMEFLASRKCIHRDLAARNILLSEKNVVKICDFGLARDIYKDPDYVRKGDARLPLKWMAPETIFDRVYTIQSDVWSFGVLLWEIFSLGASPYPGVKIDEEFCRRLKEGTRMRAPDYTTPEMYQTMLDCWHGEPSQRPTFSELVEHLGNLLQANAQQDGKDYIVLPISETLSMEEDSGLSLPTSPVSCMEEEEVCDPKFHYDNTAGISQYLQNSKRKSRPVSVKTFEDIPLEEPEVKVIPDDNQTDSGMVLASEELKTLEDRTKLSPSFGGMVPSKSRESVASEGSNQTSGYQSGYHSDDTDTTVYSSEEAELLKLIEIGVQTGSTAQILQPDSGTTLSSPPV

[19] = read-out: LC50 (the source's name)

## COc1cc2ncnc(Oc3ccc(NC(=O)Nc4ccc(CN5CCOCC5)c(C(F)(F)F)c4)c4ccccc34)c2cc1OC
[1]
  inhibition of growth at 10 µM: 98.4%
[2]
  GI50: 1.17 µM
  TGI: 40.7 µM
[2]; [19]
  CC50: > 100 µM
[3]
  GI50: < 0.01 µM
  TGI: 1.12 µM
[3]; [19]
  CC50: 95.5 µM
[4]
  GI50: 0.62 µM
  TGI: 3.98 µM
[4]; [19]
  CC50: > 100 µM
[5]
  GI50: 0.45 µM
  TGI: 13.2 µM
[5]; [19]
  CC50: > 100 µM
[6]
  GI50: 1.23 µM
  TGI: 6.03 µM
[6]; [19]
  CC50: 30.9 µM
[7]
  GI50: 0.3 µM
  TGI: 1.55 µM
[7]; [19]
  CC50: 5.75 µM
[8]
  GI50: 0.6 µM
  TGI: 3.47 µM
[8]; [19]
  CC50: 18.6 µM
[9]
  GI50: 0.52 µM
  TGI: 3.63 µM
[9]; [19]
  CC50: > 100 µM
[10]
  GI50: 0.4 µM
  TGI: 9.55 µM
[10]; [19]
  CC50: > 100 µM
[11]
  GI50: 0.32 µM
  TGI: 1.62 µM
[11]; [19]
  CC50: 14.1 µM
[12]
  RatioGI50: 1.6
[13]
  RatioLC50: 1.7
[14]
  inhibition: > 96%
[15]
  inhibition: Active
[16]
  inhibition: Active
[17]
  inhibition: Active
[18]
  inhibition: Active
